# Source: ChEMBL document CHEMBL1139842, “Effects of azaspiracid-1, a potent cytotoxic agent, on primary neuronal cultures. A structure-activity relationship study” (J Med Chem, 2007)
# Active and inactive are the calls of the source. No cut-off for these calls is given here.
# Assays:
# [1] = Effect on intracellular pH in presence of calcium in cerebellar granule cells at 1 uM; assay type: functional, cell-based; settings: Mus musculus
# Procedure, shortened: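 530-nm emission ratio at 490/440 excitation from 25-30 cells per coverslip, converted to pH by nigericin in situ calibration (pH 6-9). Tested in calcium-free medium then after calcium restoration, or in calcium-containing medium; drug buffer pH 7.4.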
# [2] = Decrease in intracellular pH in cerebellar granule cells in calcium free medium at 1 uM; assay type: functional
# Procedure, shortened: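 Single-cell imaging at 37 °C in an open-bath chamber, drug buffers at pH 7.4. Compound added in calcium-free buffer, then calcium restored, or added in calcium-containing buffer. Read-out is the 490/440 excitation ratio at 530 nm emission from 25-30 cells per coverslip, converted to pH by nigericin in situ calibration (pH 6-9). Three to five independent experiments, each in duplicate.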
# [3] = Increase in cytosolic calcium concentration in cerebellar granule cells in presence of calcium at 1 uM; assay type: functional; settings: Mus musculus
# Procedure, shortened: (§1)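 Cultured mouse cerebellar granule cells co-loaded with Fura-2 AM (1 µM) and BCECF-AM (0.5 µM), 10 min at 37 °C, imaged by epifluorescence microscopy in a 37 °C open-bath chamber. Compound applied in calcium-free buffer (pH 7.4) before calcium was restored, or added directly in calcium-containing medium. [Ca2+]c calibrated by the Grynkiewicz method. Means ± SEM of 3-4 experiments in duplicate.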
# [4] = Increase in cytosolic calcium concentration in cerebellar granule cell in calcium free medium at 1 uM; assay type: functional, cell-based; settings: Mus musculus; procedure, shortened: as §1
# [5] = system: cerebellar granule cells (mouse); assay: Cytotoxicity against cerebellar granule neurons at 250 nM by MTT assay after 24 hrs
# [6] = system: cerebellar granule cells (mouse); assay: Increase in cytosolic calcium concentration in cerebellar granule cells in presence of calcium at 1 uM
# [7] = system: COLO; assay: Cytotoxicity against cerebellar granule neurons at 250 nM by MTT assay after 4 hrs; assay type: functional, Mus musculus
# Procedure, shortened: (§2)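 Primary cerebellar granule cells from 7-day-old Swiss mice, cultured 8-11 days in KCl (25 mM) DMEM with 10% fetal calf serum and cytosine arabinoside. Exposed in culture medium to compound (0.5-250 nM range; fragments 250 nM) for 4, 8 or 24 h at 37 °C. Then MTT 500 µg/mL in Locke's buffer for 30 min, SDS lysis, formazan read at 590. IC50 given with 95% confidence intervals.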
# [8] = Cytotoxicity against cerebellar granule neurons by MTT assay; settings: mouse, cerebellar granule neurone
# Procedure, shortened: (§3)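 Primary cerebellar granule cells from 7-day-old Swiss mouse cerebella, cultured 8-11 days in DMEM with 25 mM KCl and 10% fetal calf serum; cytosine arabinoside (20 µM) against glia. Compound added in culture medium for 4, 8 or 24 h (0.5-250 nM range; fragments 24 h at 250 nM). MTT (500 µg/mL, 30 min, Locke's buffer), SDS lysis, formazan absorbance at 590. Means ± SEM.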
# [9] = Cytotoxicity assessed as effect on viability of cerebellar granule neurons at 100 nM by MTT assay after 4 hrs; design: species or system Cerebellar granule neurone; settings: mouse, read-out: Activity; procedure, shortened: as §3
# [10] = Cytotoxicity against cerebellar granule neurons by MTT assay after 8 hrs; design: species or system Mus musculus, Cerebellar granule neurone; procedure, shortened: as §2
# [11] = Cytotoxicity against cerebellar granule neurons by MTT assay after 24 hrs; design: species or system Mus musculus, Cerebellar granule neurone; procedure, shortened: as §2
# [12] = Mus musculus, Cerebellar granule neurone
# [13] = mouse, cerebellar granule neurone
SMILES,Activity [1],Activity ([2]; Mus musculus),Activity [3],Activity [4],Activity [5] [%],Activity [6] [nM],other results
"C[C@H]1CN[C@]2(C[C@H]3O[C@]4(CC(=O)O)C[C@@H](C)C[C@H](O4)[C@H]3O2)[C@@H](C)C1 (single isomer, unassigned)",inactive,inactive,inactive,inactive,110.15,,
C[C@@H]1CN[C@@]2(C[C@@H]3O[C@@]4(CC(=O)O)C[C@H](C)C[C@@H](O4)[C@@H]3O2)[C@H](C)C1,inactive,inactive,inactive,inactive,84.95,,
"COC(=O)[C@@H](NC(=O)C[C@]12C[C@H](C)C[C@@H](O1)[C@@H]1O[C@@]3(C[C@@H]1O2)NC[C@@H](C)C[C@H]3C)c1ccccc1 (single isomer, unassigned)",inactive,,inactive,inactive,90.02,,
C[C@@H]1C[C@H]2O[C@H](CO)C[C@H]2O[C@]12CC[C@@]1(CC=C[C@H](/C=C/CCC(=O)O)O1)O2,,,,inactive,102.59,130,
C=C(CO)[C@H]1O[C@@](O)([C@H](O)[C@@H]2C[C@H]3O[C@@]4(CC[C@]5(CC=C[C@@H](/C=C/CCC(=O)O)O5)O4)[C@H](C)C[C@H]3O2)[C@H](C)C[C@@H]1C,,,,,99.09,200,
COC(=O)[C@H](NC(=O)C[C@@]12C[C@@H](C)C[C@H](O1)[C@H]1O[C@]3(C[C@H]1O2)NC[C@H](C)C[C@@H]3C)c1ccccc1,inactive,inactive,inactive,inactive,99.25,,
C[C@H]1C[C@@H]2O[C@@H](CO)C[C@@H]2O[C@]12CC[C@@]1(CC=C[C@H](/C=C/CCC(=O)O)O1)O2,,,,,83.66,150,
C=C(CO)[C@H]1O[C@@](O)([C@@H](O)[C@H]2C[C@@H]3O[C@]4(CC[C@@]5(CC=C[C@H](/C=C/CCC(=O)O)O5)O4)[C@@H](C)C[C@@H]3O2)[C@H](C)C[C@@H]1C,,,,inactive,100.57,250,
C[C@@H]1C[C@H]2O[C@H](CO)C[C@H]2O[C@@]12CC[C@]1(CC=C[C@@H](/C=C/CCC(=O)O)O1)O2,,,,inactive,100.32,100,
COC(=O)[C@H](NC(=O)C[C@]12C[C@H](C)C[C@@H](O1)[C@@H]1O[C@@]3(C[C@@H]1O2)NC[C@@H](C)C[C@H]3C)c1ccccc1,inactive,inactive,inactive,inactive,99.4,,
"COC(=O)[C@@H](NC(=O)C[C@@]12C[C@@H](C)C[C@H](O1)[C@H]1O[C@]3(C[C@H]1O2)NC[C@H](C)C[C@@H]3C)c1ccccc1 (single isomer, unassigned)",inactive,inactive,inactive,inactive,90.49,,
C=C(C[C@]12C[C@@H](C)C[C@H](O1)[C@H]1O[C@]3(C[C@H]1O2)NC[C@H](C)C[C@@H]3C)[C@H]1O[C@@](O)([C@H](O)[C@@H]2C[C@H]3O[C@@]4(CC[C@]5(CC=C[C@@H](/C=C/CCC(=O)O)O5)O4)[C@H](C)C[C@H]3O2)[C@H](C)C[C@@H]1C,inactive,,Active,inactive,,,"Activity [7]: 40%; Activity [2]: -0.15; Activity [8]: Dose-dependent effect and tde; viability at 4 h, 0.1 µM [9]: 40%; IC50 [10, 12]: 32 nM; Activity [10, 13]: 90%; IC50 [11, 12]: 0.87 nM; Activity [11, 13]: 85%"
C[C@H]1C[C@H]2O[C@H](CO)C[C@H]2O[C@]12CC[C@@]1(CC=C[C@H](/C=C/CCC(=O)O)O1)O2,,,,,98.29,150,
